For 24 compounds, inhibition, Ratio IC50 and IC50 results are on record in ChEMBL document CHEMBL1155205, “Structure-activity relationship of isoform selective inhibitors of Rac1/1b GTPase nucleotide binding” (Bioorg Med Chem Lett, 2009).

Assay [1] deals with T1, Cell division control protein 42 homolog (Homo sapiens, UniProt P60953). Nature of the assay: Inhibition of Cdc42 GTPase activity assessed as incorporation of BODIPY-GTP at 50 uM after 40 mins by nucleotide binding competition assay. A digest of the protocol:
(§1)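 Bacterially expressed GST-Cdc42 preincubated 10 min at 20 °C in 20 mM Tris pH 8.6, 50 mM NaCl, 1 mM MgCl2. No GEF was added (intrinsic exchange). BODIPY-GTP was then added with or without compound. Fluorescence was read at ex 485/em 538 nm before and after addition. Maximal RFU at 40 min was compared with control. Means of at least three independent experiments, with SEM.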
Target sequence in this assay (P60953 whole entry, looked up): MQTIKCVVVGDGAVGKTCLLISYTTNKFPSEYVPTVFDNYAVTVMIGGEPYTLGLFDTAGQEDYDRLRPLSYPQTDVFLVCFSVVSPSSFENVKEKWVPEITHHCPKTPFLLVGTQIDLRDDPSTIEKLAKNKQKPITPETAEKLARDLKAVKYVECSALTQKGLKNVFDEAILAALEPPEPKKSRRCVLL

For a further assay, the system named is HEK293. Nature of the assay: Inhibition of Rac GTPase activation in Rac1b overexpressing human HEK293 cells at 50 uM after 5 mins by G-LISA assay. It is filed as cell-based. A digest of the protocol: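 HEK293 cells overexpressing human Rac1b were grown 5 days in MEM with 10% FBS, L-glutamine and antibiotics. Cells were then exposed to compound or solvent for 5 min. Rac1b GTP loading was measured with a Rac activation kit using a Rac-specific antibody (G-LISA).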

Assay [2] in a line: Selectivity of IC50 for Rac1 GTPase activity to IC50 for Rac1b GTPase activity. A digest of the protocol:
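Ratio of IC50s for inhibiting BODIPY-GTP binding to bacterially expressed GST-Rac1 and GST-Rac1b. Rac1 binding was stimulated by His6-Tiam1 DH/PH, while Rac1b used intrinsic exchange. Protein was pre-incubated 10 min at 20 °C in 20 mM Tris pH 8.6, 50 mM NaCl, 1 mM MgCl2, then BODIPY-GTP ± compound was added. Fluorescence (ex 485/em 538 nm) was read as maximal RFU at 40 min; means of ≥3 independent experiments.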

Assay [3] concerns the target T1, Cell division control protein 42 homolog. Briefly: Inhibition of Cdc42 GTPase activity assessed as incorporation of BODIPY-GTP after 40 mins by nucleotide binding competition assay. A digest of the protocol:
as §1
Target sequence in this assay (P60953 whole entry): as the sequence (P60953 whole entry, looked up) above

Assay [4] has as its target T2, Ras-related C3 botulinum toxin substrate 1 (Homo sapiens, UniProt P63000). Nature of the assay: Inhibition of Rac1b GTPase activity assessed as incorporation of BODIPY-GTP after 40 mins by nucleotide binding competition assay.
Assay [5] deals with T2, Ras-related C3 botulinum toxin substrate 1. Briefly: Inhibition of Rac1 GTPase activity assessed as incorporation of BODIPY-GTP after 40 mins by nucleotide binding competition assay.

Counter-ions that a name gives are not always drawn. A value given as a limit tells only on which side of the number the result lay.

A word on the inhibition: it is the relative decrease from the control value, in per cent. With `Cc1nc(-c2ccc(O)c(O)c2)cc2cc(O)c(O)cc12`, in assay [1], the inhibition is 15%.

In the case of `C[n+]1cc2c3c(ccc2c2ccc4cc5c(cc4c21)OCO5)OCO3`, the inhibition in assay [1] was found to be 63%; in the assay with HEK293, 50%. Also, the Ratio IC50 in assay [2] was 13.

A word on the IC50: it is the concentration needed to halve the response being measured. On to `COc1cc2cc(-c3ccc(O)c(O)c3)nc(C)c2cc1OC`, for which the inhibition in assay [1] stood at 15%; with HEK293, 61%. Also, the IC50 in assay [3] is over 100 µM.

In the case of `Cc1c2cc(O)c(O)cc2cc2c3ccc(O)c(O)c3cc[n+]12`, the inhibition in assay [1] is 70%; with HEK293 it was under 20%. For the same compound, in assay [3], the IC50 is 26 µM.

In the case of `COc1ccc2cc3[n+](cc2c1OC)CCc1cc(O)c(O)cc1-3`, the results for the inhibition (in assay [1]; in the assay with HEK293) were 31% and 35%, respectively. The IC50 in assay [4] is 31 µM; in assay [3], over 100 µM; in assay [5] it was 63 µM.

As to `COc1cc2cc(-c3ccc4ccccc4c3)nc(C)c2cc1OC`, the inhibition in assay [1] is 29%; with HEK293, under 20%. The IC50 in assay [3] is over 100 µM.

`COc1ccc2c(c[n+](C)c3c4cc5c(cc4ccc23)OCO5)c1OC` [CHELERYTHRINE CHLORIDE]: the inhibition in assay [1] is 35%; in the assay with HEK293, 40%. Besides, the IC50 in assay [4] was 7 µM; in assay [3], over 100 µM; in assay [5] it was over 100 µM. Moreover, the Ratio IC50 in assay [2] was over 14.

Consider `COc1cc2c(cc1OC)-c1cc3ccc(OC)c(OC)c3c[n+]1CC2`, for which the inhibition in assay [1] turned out to be 8%.

Consider `COc1ccc2c(c1OC)C(c1ccccc1)N1CCc3cc4c(cc3C1C2)OCO4` (centres undefined), for which the inhibition in assay [1] amounted to 9%.

As for `COc1ccc2c(c1OC)CN1CCc3cc4c(cc3C1C2)OCO4` (racemic), the inhibition in assay [1] was determined as 4%.

Consider `COc1cc2cc(-c3ccc4c(c3)OCO4)[n+](C)c(C)c2cc1OC`, for which the inhibition in assay [1] is 0.3%.

With `COc1cc2cc(-c3ccc(O)c(O)c3)[n+](C)c(C)c2cc1OC`, the inhibition in assay [1] came to 5%.

Regarding `COc1ccc2c(c[n+](C)c3c4cc(O)c(O)cc4ccc23)c1OC`, the inhibition in assay [1] turned out to be 38%; in the assay with HEK293 it was 39%. Further, in assay [3], the IC50 is 73 µM.

As for `COc1ccc2cc3[n+](cc2c1OC)CCc1cc2c(cc1-3)OCO2`, in assay [1], the inhibition was 8%.

With `COc1cc2cc(-c3cccc(C(C)=O)c3)[n+](C)c(C)c2cc1OC`, in assay [1], the inhibition was 7%.

With `Oc1cc2c(cc1O)-c1cc3ccc(O)c(O)c3c[n+]1CC2`, the inhibition was over 100% in assay [1] and under 20% with HEK293. Moreover, in assay [3], the IC50 was determined as 6 µM.

`Oc1cc2c(cc1O)C1Cc3ccc(O)c(O)c3CN1CC2` (centres undefined) [TETRAHYDROXYCANADINE HYDROCHLORIDE]: the inhibition in the assay on HEK293 is under 20%. Moreover, the IC50 in assay [3] is over 100 µM.

Regarding `Cc1c2cc(O)c(O)cc2cc(-c2ccc(O)c(O)c2)[n+]1C`, in assay [1], the inhibition was determined as 12%.

Take `COc1cc2cc3c4ccc(OC)c(OC)c4cc[n+]3c(C)c2cc1OC`: in assay [1], the inhibition was 23%.

For the compound `COc1cc2cc(-c3ccc4c(c3)OCO4)nc(C)c2cc1OC`, the inhibition in assay [1] is 14%.

For the compound `C[n+]1cc2c(O)c(O)ccc2c2ccc3cc(O)c(O)cc3c21`, the inhibition in assay [1] was 73%; with HEK293, under 20%.

In the case of `COc1cc2cc(-c3cccc(C(C)=O)c3)nc(C)c2cc1OC`, the inhibition in assay [1] turned out to be 7%.

For the compound `Nc1nc2c(ncn2[C@H]2O[C@@H](COP(=O)(O)OP(=O)(O)O)[C@H](O)[C@@H]2O)c(=O)[nH]1`, the IC50 is 1.8 µM in assay [4], 1.4 µM in assay [3] and 2.7 µM in assay [5].

As to `COc1cc2cc(-c3ccc(Cl)c(Cl)c3)nc(C)c2cc1OC`, the inhibition in assay [1] is 5%.
